Experimental findings from ChEMBL document CHEMBL4251712, “Mbandakamine-Type Naphthylisoquinoline Dimers and Related Alkaloids from the Central African Liana Ancistrocladus ealaensis with Antiparasitic and Antileukemic Activities” (J Nat Prod, 2018) are described below.

The source made the active and inactive calls. The calls are words filed in the database; no cut-off is given here.

What is called IC50 is the concentration at which inhibition is half-maximal.

In one data set the test system is L6. The data set is described as follows: Cytotoxicity against rat L6 cells after 72 hrs by Alamar blue assay. The class given is cell-based. The settings on record: L6, 72 h. In short, it runs like this:
(§1)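 IC50 values are means of two independent assays, individual values differing by less than a factor of 2.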

Data set [1] relates to Plasmodium falciparum. The data set is described as follows: Antiplasmodial activity against chloroquine-sensitive Plasmodium falciparum NF54 assessed as reduction in [3H]-hypoxanthine incorporation pretreated for 48 hrs followed by [3H]-hypoxanthine addition measured after 24 hrs by liquid scintillation counting method. The class given is functional, organism-based.
Data set [2] deals with Plasmodium falciparum. As to the kind of experiment: Antiplasmodial activity against chloroquine and pyrimethamine-resistant Plasmodium falciparum K1 assessed as reduction in [3H]-hypoxanthine incorporation pretreated for 48 hrs followed by [3H]-hypoxanthine addition measured after 24 hrs by liquid scintillation counting method. Format: functional, organism-based. A digest of the protocol: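 IC50 against the K1 strain taken as the mean of two independent assays, with individual values differing by a factor of less than 2.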

Data set [3] concerns Trypanosoma brucei rhodesiense. As to the kind of experiment: […] activity against Trypanosoma brucei rhodesiense STIB 900 trypomastigote after 72 hrs by Alamar blue assay. The conditions noted are these: for IC50: STIB 900, 72 h. Format: functional, organism-based. In short, it runs like this: as §1
(In general: The colour change of resazurin is a common sign of viable cells or microbes.)

The next data set concerns Leishmania donovani. The data set is described as follows: […] activity against Leishmania donovani MHOM-ET-67/L82 axenic amastigotes after 72 hrs by Alamar blue assay. The class given is functional, organism-based. The settings on record: for IC50: MHOM-ET-67/L82, 72 h. In short, it runs like this:
as §1

Data set [4] is described as follows: Selectivity index, ratio of IC50 for rat L6 cells to IC50 for chloroquine-sensitive Plasmodium falciparum NF54. The class given is toxicity. The settings on record: read-out: Ratio IC50. In short, it runs like this: (§2)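 Selectivity index is the L6-cell IC50 divided by the P. falciparum IC50 for the matching strain (K1 or NF54). Each IC50 is the mean of two independent assays, with individual values differing by a factor of less than 2.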

The nature of data set [5]: Selectivity index, ratio of IC50 for rat L6 cells to IC50 for chloroquine and pyrimethamine-resistant Plasmodium falciparum K1. The class given is toxicity. The settings on record: read-out: Ratio IC50. A digest of the protocol: as §2
Data set [6] deals with CCRF-CEM. As to the kind of experiment: Antileukemic activity against human CCRF-CEM cells after 24 to 48 hrs by resazurin dye based fluorescence assay. The class given is functional, cell-based. In short, it runs like this:
(§3)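 Leukemia cells treated with compounds across 0.001 to 100 μM, doxorubicin as reference drug; viability read by resazurin assay. Values are means with standard deviation of three independent experiments, each with six parallel measurements.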

For data set [7], the system named is ADR5000 cell line. The data set is described as follows: Antileukemic activity against human CEM/ADR5000 cells after 24 to 48 hrs by resazurin dye based fluorescence assay. The class given is functional, cell-based. A digest of the protocol: as §3
The nature of data set [8]: Resistance index, ratio of IC50 for human CEM/ADR5000 cells to IC50 for human CCRF-CEM cells. The class given is functional. A digest of the protocol:
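Degree of resistance calculated as IC50 for CEM/ADR5000 divided by IC50 for CCRF-CEM; IC50s from resazurin viability assay after treatment at 0.001 to 100 μM, three independent experiments of six parallels each.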

The test system of another data set is Trypanosoma cruzi. The data set is described as follows: […] activity against Trypanosoma cruzi Tulahuen C4 infected in rat L6 cells after 96 hrs by CPRG/Nonidet reagent based photometric analysis. Format: functional, organism-based. The conditions noted are these: for IC50: Tulahuen C4, L6, 96 h. A digest of the protocol: as §1
For data set [9], the system named is Plasmodium falciparum. As to the kind of experiment: Antiplasmodial activity against Plasmodium falciparum NF54. Format: functional, organism-based. A digest of the protocol: as §1
Data set [10] concerns CCRF-CEM. As to the kind of experiment: Antileukemic activity against human CCRF-CEM cells assessed as reduction in cell viability at 0.001 to 100 uM after 24 to 48 hrs by resazurin dye based fluorescence assay relative to control.
Data set [11] relates to ADR5000 cell line. As to the kind of experiment: Antileukemic activity against human CEM/ADR5000 cells assessed as reduction in cell viability at 0.001 to 100 uM after 24 to 48 hrs by resazurin dye based fluorescence assay relative to control.

As to `COc1cc([C@@H]2c3cc4c(cc3[C@H](O)[C@H]3COC(=O)[C@H]23)OCO4)cc(OC)c1OC` [PODOFILOX], in the data set with L6, inhibition was half-maximal at 0.041 µM (IC50).
Turning to `COc1cc(O)c(-c2ccc(OC)c3c(O)cc(C)c(-c4cc(-c5c(O)cc(OC)c6c5C[C@@H](C)N[C@H]6C)c5cc(C)cc(OC)c5c4O)c23)c2c1C(C)=N[C@H](C)C2`, the IC50 was 0.337 µM with Plasmodium falciparum [1]; 0.126 µM with Plasmodium falciparum [2]; 4.1 µM in [3]; more than 100 µM with Leishmania donovani; 8.87 µM with L6; 2.96 µM in the data set with CCRF-CEM [6]. Besides, in the data set on ADR5000 cell line [7], it took 19 µM to reach half-maximal inhibition (IC50). Moreover, the selectivity ratio is 26.3 in data set [4] and 70.4 in [5]. The “Ratio IC50” value in [8] is reported as 6.4.
Take `O=C(Cn1ccnc1[N+](=O)[O-])NCc1ccccc1` [BENZNIDAZOLE]: inhibition with Trypanosoma cruzi was half-maximal at 3.56 µM (IC50).
In turn, `COc1cc(C)cc2c(-c3c(O)cc(O)c4c3C[C@@H](C)N[C@@H]4C)ccc(O)c12` [KORUPENSAMINE A] showed an IC50 with Plasmodium falciparum [9] of 0.82 µM.
Regarding `COc1cc(O)c2c(c1)C[C@H](C)N=C2C`, the result (in the data set with Plasmodium falciparum [1]; in the data set on Plasmodium falciparum [2]; in the data set with Trypanosoma cruzi; in data set [3]; in the data set on Leishmania donovani) was inactive.
For the molecule `COc1cc(O)c2c(c1)C[C@H](C)N[C@H]2C`, the result (in the data set with Plasmodium falciparum [1]; with Plasmodium falciparum [2]; in the data set on Trypanosoma cruzi; in [3]; with Leishmania donovani) was inactive.
`COc1cc(O)cc2c1C(C)=N[C@@H](C)C2`: the outcome (in the data set with Plasmodium falciparum [1]; in the data set on Plasmodium falciparum [2]; in the data set with Trypanosoma cruzi; in data set [3]; with Leishmania donovani) was inactive.
In the case of `COc1cc(O)c2c(c1)C[C@H](C)N[C@@H]2C`, the outcome (in the data set on Plasmodium falciparum [1]; in the data set with Plasmodium falciparum [2]; with Trypanosoma cruzi; in data set [3]; with Leishmania donovani) was inactive.
`COc1cc(O)c(-c2cc(-c3c(C)cc(O)c4c(OC)ccc(-c5c(O)cc(OC)c6c5C[C@@H](C)N[C@@H]6C)c34)c(O)c3c(OC)cc(C)cc23)c2c1[C@@H](C)N[C@H](C)C2`: the 50% inhibitory concentration (IC50) with Plasmodium falciparum [1] stood at 0.13 µM; in the data set with CCRF-CEM [6], 7.4 µM; in the data set with ADR5000 cell line [7], 23.9 µM. Besides, the “Ratio IC50” value in [8] came out at 3.2.
As to `COc1cc(OC)c2c(c1-c1ccc(O)c3c(OC)cc(C)cc13)C[C@H](C)N[C@H]2C` [ANCISTROEALAINE B], the half-inhibitory concentration (IC50) in the data set on Plasmodium falciparum [1] was determined as 1.74 µM; with Plasmodium falciparum [2] it was 0.76 µM; with Trypanosoma cruzi it was 32.5 µM; in data set [3], 3.85 µM; in the data set on Leishmania donovani, 37.9 µM; with L6 it was 77.8 µM. Also, the selectivity ratio in [4] turned out to be 44.7; in data set [5], 102.
Regarding `COc1cc(OC)c(-c2ccc(O)c3c(OC)cc(C)cc23)c2c1C(C)=N[C@@H](C)C2`, the IC50 in the data set with Plasmodium falciparum [1] worked out at 2.69 µM; in the data set with Plasmodium falciparum [2], 1.06 µM; in the data set with Trypanosoma cruzi, 43.4 µM; in data set [3], 1.46 µM; in the data set with Leishmania donovani, 13.4 µM; in the data set on L6, 101 µM. The selectivity ratio is 37.5 in data set [4] and 95.3 in [5]. Further, the Activity in the data set with CCRF-CEM [10] and in the data set with ADR5000 cell line [11] was less than 20% each time.
`COc1cc(C)cc2c(-c3c(O)cc(O)c4c3C[C@@H](C)N[C@H]4C)ccc(O)c12`: the IC50 in the data set with Plasmodium falciparum [1] was determined as 9.94 µM; in the data set on Plasmodium falciparum [2], 12.9 µM; with Trypanosoma cruzi, 237 µM; in data set [3], 15.3 µM; with Leishmania donovani it was 26.4 µM; with L6, 79.1 µM. For the same molecule, the selectivity ratio in [4] was found to be 7.95; in data set [5] it was 6.13.
Consider `COc1cc(O)c(-c2cc(-c3c(C)cc(O)c4c(OC)ccc(-c5c(O)cc(OC)c6c5C[C@@H](C)N[C@@H]6C)c34)c(O)c3c(OC)cc(C)cc23)c2c1[C@H](C)N[C@H](C)C2`, for which the IC50 is 0.047 µM with Plasmodium falciparum [1]; 0.064 µM in the data set on Plasmodium falciparum [2]; 41.8 µM in the data set with Trypanosoma cruzi; 1.8 µM in data set [3]; more than 100 µM in the data set on Leishmania donovani; 15.9 µM in the data set on L6. Moreover, the 50% inhibitory concentration (IC50) with CCRF-CEM [6] was 1.5 µM; with ADR5000 cell line [7], 27.7 µM. Also, the selectivity ratio in [4] was found to be 339; in data set [5], 249. Besides, the “Ratio IC50” value in data set [8] worked out at 18.5.
